Measurements: ChEMBL document CHEMBL2046302, “Fused tricyclic indoles as S1P₁ agonists with robust efficacy in animal models of autoimmune disease” (Bioorg Med Chem Lett, 2012)
Activity calls are given as the source filed them. The calls are words filed in the database; no cut-off is given here.

Tests used:
Rattus norvegicus = assay: Immunosuppressant activity in collagen-induced Lewis rat arthritis model assessed as reduction in joint inflammation at 0.075 mg/kg, po qd; type: functional, organism-based; parameters: dose 0.075 mg/kg
[1] = biological target: Sphingosine 1-phosphate receptor 1 (Homo sapiens, UniProt P21453); assay: Agonist activity against human S1P1 assessed as accumulation of cAMP by HTRF assay; type: functional
How it was run: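 Agonist EC50 was read from a cAMP HTRF assay run on human, rat and mouse S1P1. Response was scaled against S1P, and values are the mean of three or more replicates.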

Chain of Sphingosine 1-phosphate receptor 1 (P21453 whole entry): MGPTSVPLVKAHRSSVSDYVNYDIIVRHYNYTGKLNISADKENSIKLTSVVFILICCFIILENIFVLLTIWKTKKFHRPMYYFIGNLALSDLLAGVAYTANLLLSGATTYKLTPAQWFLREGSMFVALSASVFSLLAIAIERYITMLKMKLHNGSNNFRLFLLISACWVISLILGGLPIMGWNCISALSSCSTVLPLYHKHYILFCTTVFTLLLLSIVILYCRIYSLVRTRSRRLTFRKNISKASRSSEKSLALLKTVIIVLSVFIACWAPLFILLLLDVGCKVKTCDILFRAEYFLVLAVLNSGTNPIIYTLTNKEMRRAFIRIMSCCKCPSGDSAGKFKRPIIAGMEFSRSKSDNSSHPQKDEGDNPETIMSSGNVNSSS

Row | SMILES | EC50 [1] | Activity (Rattus norvegicus)
1 | CN(Cc1cnc2nc(N)nc(N)c2n1)c1ccc(C(=O)N[C@@H](CCC(=O)O)C(=O)O)cc1 | – | Active
2 | N#Cc1cc(OC(F)(F)F)cc(-c2nc(-c3ccc4[nH]c5c(c4c3)CCC5CC(=O)O)no2)c1 (racemic) | 1.1 nM | –
3 | N#Cc1cc(OC(F)(F)F)cc(-c2nc(-c3ccc4c(c3)cc3n4CCC3CC(=O)O)no2)c1 (racemic) | 0.25 nM | –
4 | COc1cc(C#N)cc(-c2nc(-c3ccc4c(c3)cc3n4CCC3CC(=O)O)no2)c1 (racemic) | 4.6 nM | –
5 | O=C(O)CC1CCn2c1cc1cc(-c3noc(-c4cc(C(F)(F)F)cc(C(F)(F)F)c4)n3)ccc12 (racemic) | 2.1 nM | –

More lines, main results first:

Row | EC50 [1] | SMILES | Activity (Rattus norvegicus)
6 | 157 nM | COc1cc(C#N)cc(-c2nc(-c3ccc4[nH]c5c(c4c3)CCC5CC(=O)O)no2)c1 (racemic) | –
7 | 3.2 nM | N#Cc1cc(-c2nc(-c3ccc4[nH]c5c(c4c3)CCC5CC(=O)O)no2)ccc1OC(F)(F)F (racemic) | –
8 | 4.6 nM | COc1ccc(-c2nc(-c3ccc4[nH]c5c(c4c3)CCC5CC(=O)O)no2)cc1C#N (racemic) | –
9 | 7.5 nM | CC(C)Oc1ccc(-c2nc(-c3ccc4[nH]c5c(c4c3)CCC5CC(=O)O)no2)cc1C#N (racemic) | –
